Published values gathered from unrelated publications.
Target: cGMP-dependent protein kinase 1 (PRKG1, Homo sapiens, UniProt Q13976)
Residues used in one study (Q13976 1-671): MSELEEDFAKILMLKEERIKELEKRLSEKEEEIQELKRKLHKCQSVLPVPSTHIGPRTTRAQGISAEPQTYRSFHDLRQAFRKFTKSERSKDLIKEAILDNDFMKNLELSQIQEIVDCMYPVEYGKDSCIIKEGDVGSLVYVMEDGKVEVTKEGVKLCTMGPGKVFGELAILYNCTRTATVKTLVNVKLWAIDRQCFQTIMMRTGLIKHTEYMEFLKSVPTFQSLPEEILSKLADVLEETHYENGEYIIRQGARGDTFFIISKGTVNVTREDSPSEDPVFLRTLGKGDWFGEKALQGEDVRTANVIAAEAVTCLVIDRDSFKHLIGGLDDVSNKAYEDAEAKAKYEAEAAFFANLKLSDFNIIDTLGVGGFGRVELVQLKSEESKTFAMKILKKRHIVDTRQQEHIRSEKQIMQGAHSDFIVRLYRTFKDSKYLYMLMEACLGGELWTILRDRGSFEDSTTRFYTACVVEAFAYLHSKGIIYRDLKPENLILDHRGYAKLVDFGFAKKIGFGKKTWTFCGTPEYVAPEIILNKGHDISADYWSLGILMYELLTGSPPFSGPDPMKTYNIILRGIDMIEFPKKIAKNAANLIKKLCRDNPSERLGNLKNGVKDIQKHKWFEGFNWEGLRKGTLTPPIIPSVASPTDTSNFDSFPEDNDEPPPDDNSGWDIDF

SMILES	effect on	action	technique	concentration	measurement	value
Cc1cc(-n2nc(Cc3cc(F)cc(C(F)(F)F)c3)nc2C)ccc1C(N)=O	cell-free assay		competition with immobilised ligand	1 µM	remaining binding	100%
CCOc1cc(-c2nncn2C)ccc1Nc1ncc2cc(C)nc(NCC(C)(C)C)c2n1	enzyme activity	inhibitor	FRET	1 µM	inhibition	< 15%
Cc1cnc(NC2CCOCC2)nc1-n1cnc(C(=O)NC(CN)c2cc(F)cc(Cl)c2)c1 (stereo not shown)	enzyme activity	inhibitor	radiometric	1 µM	remaining activity	100%
CCCOc1ccc(OC)c(F)c1C(=O)c1ccc(C(=O)N[C@@H]2CNC[C@H]2NC(=O)c2ccc3[nH]ncc3c2)cc1	enzyme activity	inhibitor		0.75 µM	remaining activity	0%
CCCS(=O)(=O)Nc1ccc(F)c(C(=O)c2c[nH]c3ncc(-c4ccc(Cl)cc4)cc23)c1F	enzyme activity	inhibitor		1 µM	inhibition	< 10%
Cn1cnc(Br)c1C1=CN(c2ncnc3[nH]cnc23)CCS1	enzyme activity	inhibitor	radiometric	2 µM	inhibition	97.4%
Cc1ccc(C(=O)Nc2ccc(CN3CCN(C)CC3)c(C(F)(F)F)c2)cc1C#Cc1cnc2cccnn12	enzyme activity	inhibitor		23.5 nM	remaining activity	72%
COc1cc2ncnc(Nc3ccc(Oc4ccccc4)c(C)c3C)c2cc1OC	enzyme activity	inhibitor		1 µM	inhibition	4%
O=C(Nc1cccnn1)N1CCC(=Cc2cccc(Oc3ccc(C(F)(F)F)cn3)c2)CC1	cell-free assay		competition with immobilised ligand	1 µM	remaining binding	100%
COc1cc(Cl)c(C(=O)N[C@@H](CN[C@H]2CC[C@@H](N)CC2)Cc2ccc(C#N)cc2)cc1-c1ccc(CN[C@H](C)c2ccc(C)cc2)o1	enzyme activity	inhibitor		1 µM	remaining activity	91%
NS(=O)(=O)c1cc(NC(=O)Cc2ccccc2)ccc1Oc1cccc(Cl)c1	cell-free assay		competition with immobilised ligand	1 µM	remaining binding	100%
CC(C)(C)c1nc2c(s1)c1nc(N)ncc1c1ccc(NS(=O)(=O)c3c(F)cccc3F)c(F)c12	enzyme activity	inhibitor	radiometric	1 µM	remaining activity	99%
Cn1nc(C(=O)NCc2ccc(C(=O)O)cc2)cc1-c1ccc2[nH]ccc2c1	cell-free assay		competition with immobilised ligand	0.1 µM	remaining binding	100%
CNC(=O)c1cc(Oc2ccc(NC(=O)Nc3ccc(Cl)c(C(F)(F)F)c3)cc2)ccn1	enzyme activity	inhibitor		0.3 µM	inhibition	-10%
Cc1nc(C2CCN(C(=O)c3ccc(OC(F)(F)F)cc3N)CC2)c2ncc(N3CCN(C)CC3)cc2n1	cell-free assay		competition with immobilised ligand	1 µM	remaining binding	100%
CCN(CC)c1ccc(C2=NNC(=O)CC2C)cc1[N+](=O)[O-] (stereo not shown)	enzyme activity	inhibitor		10 µM	remaining activity	83%
